This passage reports Tm and folding enthalpy results from the array DNA melting data of Ke et al. (doi:10.1101/2024.01.08.574731).

A short description of data set [1]: melting temperature; fluorescence melt of hairpins on a sequencing array, two-state fit, raised by 9.35 °C to match UV melts. As to conditions: sodium 0.088 M. The essentials: (§1)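 With Cy3 and quencher oligos annealed, library hairpins on a sequenced MiSeq flow cell were imaged for Cy3 fluorescence in 50 mM Na-HEPES pH 8.0, 25 mM NaCl, in 2.5 °C steps up to 60 °C. Melting temperature and folding enthalpy were derived from bootstrapped two-state fits of signals normalised to pre-quench Cy3 and to control constructs. Four replicates were combined by inverse variance, with fitted temperatures raised by 9.35 °C to match UV melts.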

The nature of data set [2]: folding enthalpy; higher = less favourable; fluorescence melt of hairpins on a sequencing array, two-state fit. As to conditions: sodium 0.088 M. The gist of the method:
as §1

As to GCTGGACGAAAGTCAAGC (((.(((....))).))), in data set [1], the Tm stood at 58.7 °C. Also, the folding enthalpy in data set [2] is -38.3 kcal/mol.

As to GCCCTGCGAAAGCTGAGC ((.(.((....)).).)), the Tm in data set [1] worked out at 47.2 °C. Moreover, the folding enthalpy in data set [2] is -13.9 kcal/mol.

Regarding GCGCCTACGAAAGTACGC (((..(((....)))))), the Tm in data set [1] worked out at 42 °C. Besides, the folding enthalpy in data set [2] was -27.8 kcal/mol.

For the sequence GGCCGAGGAAACCCAGCC (((.(.(....).).))), the Tm in data set [1] amounted to 29.6 °C. In data set [2], the folding enthalpy was -11.8 kcal/mol.

As for GACGCCGAAAGGCCTGTC ((((((....)))..))), the Tm in data set [1] worked out at 35.1 °C. The folding enthalpy in data set [2] is -13.5 kcal/mol.

Regarding GGACCGTCGAAAGACTCC (((..(((....)))))), in data set [1], the Tm amounted to 30.7 °C. Further, the folding enthalpy in data set [2] is -12.9 kcal/mol.

Take GGTCTTACGAAAGTAACC (((..(((....)))))): in data set [1], the Tm worked out at 25.7 °C. Further, in data set [2], the folding enthalpy is -10.7 kcal/mol.

For GCGCCGCGAAAGCGTGGC ((..(((....)))..)), in data set [1], the Tm amounted to 51.7 °C. Further, in data set [2], the folding enthalpy is -14.9 kcal/mol.

In the case of GGGGGTTCGAAAGAACCC (((..(((....)))))), the Tm in data set [1] came out at 58.9 °C. For the same sequence, the folding enthalpy in data set [2] was -7.33 kcal/mol.

Regarding GACTCTGGAAACAGGGTC (((.(((....))).))), the Tm in data set [1] amounted to 49.4 °C. Further, the folding enthalpy in data set [2] was -30.7 kcal/mol.

In the case of GTGGCGGGAAACCGCTAC ((.((((....)))).)), the Tm in data set [1] turned out to be 58.3 °C. Besides, the folding enthalpy in data set [2] is -19.3 kcal/mol.

Regarding GGTTCCGAAAGGACGACC ((((((....)))..))), the Tm in data set [1] worked out at 37.4 °C. Moreover, the folding enthalpy in data set [2] is -15.8 kcal/mol.

For GCTACTGAAAAGTAGC ((((((....)))))), the Tm in data set [1] was found to be 56.7 °C. Also, in data set [2], the folding enthalpy was -35.1 kcal/mol.

As to GCTTTGCGAAAGCACAGC (((.(((....))).))), the Tm in data set [1] is 50.7 °C. The folding enthalpy in data set [2] is -47.5 kcal/mol.

With GCAGGGCGAAAGCGCCGC ((.(.((....)).).)), in data set [1], the Tm came to 52.6 °C. In addition, the folding enthalpy in data set [2] was -15.7 kcal/mol.

In the case of GATGCCGAAAGGCACATC ((((((....)))..))), in data set [1], the Tm was 33.3 °C. In addition, in data set [2], the folding enthalpy was -8.64 kcal/mol.

As to GAGACCGAAAGGTCGCTC ((((((....)))..))), in data set [1], the Tm was determined as 69.1 °C. The folding enthalpy in data set [2] is -14.3 kcal/mol.

GTGATCGGAAACGACCAC (((.(((....))).))): the Tm in data set [1] came out at 47.6 °C. Also, the folding enthalpy in data set [2] was -42 kcal/mol.

GTTTGCGAAAGCAAAAC ((((((....))).))): the Tm in data set [1] was found to be 52.6 °C. Also, the folding enthalpy in data set [2] is -17.4 kcal/mol.

In the case of GCACAGCGAAAGCTCCGC ((..(((....)))..)), the Tm in data set [1] came to 28.1 °C. In addition, in data set [2], the folding enthalpy was -9.89 kcal/mol.

As to GCCCGCGAAAGCGTAGGC ((((((....)))..))), the Tm in data set [1] stood at 62.4 °C. Besides, in data set [2], the folding enthalpy was -22.3 kcal/mol.

As to GCACGGGGAAACCCGTAC (.(((((....))))).), the Tm in data set [1] is 41.7 °C. Moreover, in data set [2], the folding enthalpy was -13.2 kcal/mol.

Consider GCATAGCGAAAGCACTGC (((..((....))..))), for which the Tm in data set [1] came to 39.6 °C. For the same sequence, the folding enthalpy in data set [2] was -13.9 kcal/mol.

As to GATCGTACAAACGATC ((((((....)))))), the Tm in data set [1] is 52.6 °C. Further, the folding enthalpy in data set [2] was -40.2 kcal/mol.

With GAGGTCGGAAACGACCCC (.(((((....))))).), the Tm in data set [1] was determined as 48.3 °C. The folding enthalpy in data set [2] was -9.23 kcal/mol.

In the case of GGAACGGAAACGTTCC ((((((....)))))), the Tm in data set [1] was 64.2 °C. The folding enthalpy in data set [2] was -40.4 kcal/mol.

Turning to GATCCTCACCAGGATC ((((((....)))))), the Tm in data set [1] worked out at 50.9 °C. Further, the folding enthalpy in data set [2] was -38.6 kcal/mol.

Take GATCGTGGTACGATC ((((((...)))))): the Tm in data set [1] came out at 58.2 °C. In addition, the folding enthalpy in data set [2] is -34.7 kcal/mol.

On to GATCGACCGGTCGATC ((((((....)))))), for which the Tm in data set [1] is 61.5 °C. In addition, the folding enthalpy in data set [2] was -51.5 kcal/mol.

Turning to GATCCTCTGAAGGATC ((((((....)))))), the Tm in data set [1] worked out at 51.6 °C. In addition, in data set [2], the folding enthalpy is -36.8 kcal/mol.

Consider GCCTATCCGAAAGGAGGC (((..(((....)))))), for which the Tm in data set [1] worked out at 47.3 °C. Besides, in data set [2], the folding enthalpy was -20.7 kcal/mol.

For the sequence GGTCGGCGAAAGCCTACC (((.(((....))).))), the Tm in data set [1] was found to be 53.5 °C. Also, the folding enthalpy in data set [2] is -25.9 kcal/mol.

In the case of GTCGTCGGAAACGGTGAC (((..((....))..))), in data set [1], the Tm turned out to be 42.4 °C. Further, in data set [2], the folding enthalpy is -24 kcal/mol.

Regarding TCTCGGAAACGAGA (((((....))))), the Tm in data set [1] is 47.9 °C. For the same sequence, in data set [2], the folding enthalpy is -19.6 kcal/mol.

Take GATAACCGAAAGGTAATC (((.(((....))).))): the Tm in data set [1] was 40.2 °C. Moreover, the folding enthalpy in data set [2] is -21.2 kcal/mol.

Regarding GGATCCGAAAGGAAATCC ((((((....)))..))), the Tm in data set [1] was found to be 38.2 °C. Moreover, in data set [2], the folding enthalpy is -25.9 kcal/mol.
